T cruzi growth-1: T. cruzi intracellular proliferation inhibitors, primary screen, cell-based, beta-gal Tulahuen parasites, NIH3T3 host, luminescence | T. cruzi beta-gal in NIH3T3, GalScreen luminescence, 90 h | inhibition, % at 8.34 µM | 77,000 tested, 5.9% active | AID 624255, 2012;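 active = mean inhibition above about 93%, with at least 55% of replicates each passing it, limit read from the data, passing the limit was not always enough; inconclusive = only one of those two conditions holds; inactive = neither condition holds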
IDH1 R132H inh: inhibitors of IDH1 R132H reductase, primary screen, biochemical, plate reader, single point; Isocitrate dehydrogenase [NADP] cytoplasmic (Homo sapiens), O75874; diaphorase/resazurin fluorescence, 60 min; inhibition, % at 10 µM; 70,000 tested, 0.18% active; in the data active = inhibition above about 34%; inconclusive = no clear call, values can overlap the other calls; inactive = below about 11%
Target sequence (O75874 whole entry R132H): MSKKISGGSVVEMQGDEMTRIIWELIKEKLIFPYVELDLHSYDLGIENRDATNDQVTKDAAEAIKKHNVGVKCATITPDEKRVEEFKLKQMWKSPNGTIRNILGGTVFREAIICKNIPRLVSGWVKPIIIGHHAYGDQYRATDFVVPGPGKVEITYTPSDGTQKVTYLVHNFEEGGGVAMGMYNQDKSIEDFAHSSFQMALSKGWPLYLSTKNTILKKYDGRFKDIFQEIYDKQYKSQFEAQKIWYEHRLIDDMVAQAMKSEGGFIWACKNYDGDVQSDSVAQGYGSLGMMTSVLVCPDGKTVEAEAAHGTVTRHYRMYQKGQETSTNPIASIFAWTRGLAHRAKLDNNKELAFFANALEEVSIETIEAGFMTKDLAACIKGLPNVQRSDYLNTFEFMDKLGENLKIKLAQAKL
KDM4C inh: inhibitors of GASC-1 (KDM4C) histone demethylase, primary screen, biochemical, single concentration HTS; Lysine-specific demethylase 4C (Homo sapiens), Q9H3R0; GST-KDM4C 2-372, H3K9me3 peptide, LANCE TR-FRET; inhibition, % at 12.5 µM; 96,000 tested, 0.15% active; AID 720574, 2013;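 active = mean replicate inhibition above about 25%, with at least 55% of replicates also reaching it, limit read from the data, passing the limit was not always enough; inconclusive = only one of those two conditions met; inactive = neither condition met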
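Compound: one test concentration per compound; Material: GST-GASC-1 enzyme fragment 2-372; Amount: GASC-1 enzyme at 10 nM final in reaction; Also added: H3K9me3 peptide substrate, Fe(II), 2-oxoglutarate; Technique: LANCE TR-FRET; Times: 30 min demethylation and 1 h detection at room temperature.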
Pf Dd2 growth: P. falciparum Dd2 growth inhibitors, primary screen, SYBR Green fluorescence, single dose replicates. 72 h; stronger effect = lower value. activity change, % at 10 µM. 94,000 tested, 2.3% active. AID 1159554, 2015; in the data active = activity change below about -80%; inconclusive = no clear call, values can overlap the other calls
T cruzi growth-2: T. cruzi intracellular proliferation inhibitors, confirmation, cell-based, NIH3T3 host, beta-gal parasite, luminescence, cherry-pick; shares compounds with T cruzi growth-1; T. cruzi beta-gal in NIH3T3, GalScreen luminescence, 90 h; inhibition, % at 8.35 µM; 5,600 tested, 72% active;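 active = mean replicate inhibition above about 95% and at least 55% of replicates individually reaching it, limit read from the data; inconclusive = only one of the two criteria is met; inactive = neither criterion is met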
T cruzi growth-3: inhibitors of intracellular T. cruzi replication, confirmation, NIH3T3 host cells, beta-gal parasites, cherry-pick, set 2; shares compounds with T cruzi growth-1; AID 651740, 2012; 5,600 tested, 21% active; inhibition, % at 2.09 µM; T. cruzi beta-gal in NIH3T3, GalScreen luminescence, 90 h;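 active = mean inhibition above about 95%, with at least 55% of replicates also reaching it, limit read from the data; inconclusive = meets just one of the two conditions; inactive = meets neither condition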
NIH3T3 tox: cytotoxicity in mouse NIH/3T3 fibroblasts, confirmation, cytotoxicity control for T. cruzi proliferation inhibitor project, cell-based, cherry-pick, single point | shares compounds with T cruzi growth-1 | NIH/3T3 viability, CellTiter-Glo ATP luminescence, 90 h | cytotoxicity (signal decrease), % at 8.35 µM | 5,600 tested, 14% active | AID 651742, 2012;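 active = mean signal decrease across replicates above about 35% based on untreated-well scatter, with enough replicates individually passing, limit read from the data; inconclusive = no rule stated though some were filed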
3T3 cytotox 2: NIH/3T3 fibroblast cytotoxicity, confirmation, cytotoxicity control, cell-based, cherry-pick, single point, set 2; 5,600 tested, 56% active; NIH/3T3 viability, CellTiter-Glo ATP luminescence, 90 h; shares compounds with T cruzi growth-1; inhibition, % at 24.9 µM; AID 651744, 2012;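 active = mean loss of cell viability signal at or above a set limit, and enough replicates individually reaching it; inconclusive = meets only the mean limit or only the replicate share; inactive = meets neither condition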
Large screens that a line does not name were inactive (follow-up assays come after a bar, where shown); ! = a repeat was not active. Sampled rows, rich in hits. Any-hit rate of the full collection: about 5.8%.

CCc1csc(N2[C@H](CO)[C@@H](c3ccc(-c4cccc(F)c4)cc3)[C@@H]2C#N)n1	none (no result: IDH1 R132H inh)
CO[C@@H]1CN(C)C(=O)c2ccc(NC(=O)C3CC3)cc2OC[C@@H](C)N(C(=O)c2ccccn2)C[C@@H]1C	none
C[C@@H]1CN([C@@H](C)CO)S(=O)(=O)c2ccc(C3=CCCCC3)cc2O[C@@H]1CN(C)Cc1ccccc1	T cruzi growth-1 122.3 | T cruzi growth-2 99.9 | T cruzi growth-3 117.0 | NIH3T3 tox inactive | 3T3 cytotox 2 105.6
C[C@H](CO)N1C[C@H](C)[C@@H](CN(C)Cc2ccc3c(c2)OCO3)Oc2cc(-c3cccc(C(=O)N(C)C)c3)ccc2S1(=O)=O	none (no result: T cruzi growth-1)
C[C@@H]1CCCCO[C@H](CN(C)Cc2ccc(C(F)(F)F)cc2)[C@H](C)CN([C@@H](C)CO)C(=O)c2cc(NC(=O)Nc3ccc4c(c3)OCO4)ccc2O1	none
CCCC#Cc1ccc([C@@H]2[C@H](CO)N3CCCCN(C(=O)NC4CCCC4)C[C@@H]23)cc1	T cruzi growth-1 inconclusive (no result: IDH1 R132H inh) | T cruzi growth-2 108.8 | T cruzi growth-3 inactive | NIH3T3 tox inactive | 3T3 cytotox 2 102.5
CC(C)CC#Cc1ccc([C@@H]2[C@H](CO)N3CCCCN(C(=O)c4ccc5c(c4)OCO5)C[C@@H]23)cc1	T cruzi growth-1 106.2 (no result: IDH1 R132H inh) | T cruzi growth-2 103.6 | T cruzi growth-3 inactive | NIH3T3 tox inactive | 3T3 cytotox 2 104.9
Cc1noc(C)c1NC(=O)Nc1ccc2c(c1)C(=O)N(C)[C@@H]1CC[C@H](CC(=O)N[C@@H]3CCN(Cc4ccccc4)C3)O[C@H]1CO2	none (no result: IDH1 R132H inh)
CCCC#Cc1ccc2c(c1)O[C@H](CN(C)C(=O)CC1CC1)[C@@H](C)CN([C@@H](C)CO)S2(=O)=O	T cruzi growth-1 111.0 | T cruzi growth-2 103.6 | T cruzi growth-3 inactive | NIH3T3 tox inactive | 3T3 cytotox 2 47.7

Source: PubChem
